# Results from ChEMBL document CHEMBL2074454, “Characterisation of human monocarboxylate transporter 4 substantiates its role in lactic acid efflux from skeletal muscle” (J Physiol, 2000).
# B1: Monocarboxylate transporter 4 (Homo sapiens), O15427 (protein)
# chain: MGGAVVDEGPTGVKAPDGGWGWAVLFGCFVITGFSYAFPKAVSVFFKELIQEFGIGYSDTAWISSILLAMLYGTGPLCSVCVNRFGCRPVMLVGGLFASLGMVAASFCRSIIQVYLTTGVITGLGLALNFQPSLIMLNRYFSKRRPMANGLAAAGSPVFLCALSPLGQLLQDRYGWRGGFLILGGLLLNCCVCAALMRPLVVTAQPGSGPPRPSRRLLDLSVFRDRGFVLYAVAASVMVLGLFVPPVFVVSYAKDLGVPDTKAAFLLTILGFIDIFARPAAGFVAGLGKVRPYSVYLFSFSMFFNGLADLAGSTAGDYGGLVVFCIFFGISYGMVGALQFEVLMAIVGTHKFSSAIGLVLLMEAVAVLVGPPSGGKLLDATHVYMYVFILAGAEVLTSSLILLLGNFFCIRKKPKEPQPEVAAAEEEKLHKPPADSGVDLREVEHFLKAEPEKNGEVVHTPETSV
# How the values were obtained:
# [1] = molecular target: T1, Monocarboxylate transporter 4 (Homo sapiens, UniProt O15427); assay: TP_TRANSPORTER: inhibition of L-Lactate uptake (L-Lactate:30mM) in Xenopus laevis oocytes; format: functional, cell-based, Oocyte
# T1 sequence (O15427 whole entry): B1 chain
# Outline: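 Human MCT4 cRNA (12 ng) injected into collagenase-treated stage V–VI oocytes, cultured 48–72 h at 18°C. Oocytes loaded with 5 μM BCECF-AM, 30 min, room temperature. Single oocyte superfused in uptake buffer pH 7.4 (NaCl isosmotically replaced). Inhibitor added simultaneously with 30 mM L-lactate at increasing concentrations. Initial acidification rate from first-order fit, as % of uninhibited rate. K0.5 from non-competitive fit, n=4–5 oocytes.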
# [2] = molecular target: T2, Monocarboxylate transporter 4 (Homo sapiens) (UniProt O15427); assay: (§1) TP_TRANSPORTER: uptake in Xenopus laevis oocytes; format: functional, cell-based; conditions: Oocyte
# T2 sequence (whole entry): B1 chain
# Outline: (§2)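 Stage V–VI oocytes were injected with 12 ng MCT4 or MCT1 cRNA and kept in Barth's medium at 18°C. They were assayed 48–72 h later after loading with 5 μM BCECF-AM (30 min, room temperature, pH 7.4 buffer). Single oocytes were superfused with monocarboxylate Na salt (isosmotic NaCl replacement). Initial acidification rate came from a first-order fit, normalised to L-lactate on the same oocyte, then Michaelis–Menten regression.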
# [3] = substrate: CC(O)C(=O)[O-].[Na+]; assay: as §1; format: functional, cell-based; conditions: Oocyte; outline: as §2
# [4] = substrate: CC(C)CC(=O)C(=O)O; assay: as §1; format: functional, cell-based; conditions: Oocyte; outline: as §2
# [5] = substrate: COC(=O)[C@H](C)Cl; assay: as §1; format: functional, cell-based; conditions: Oocyte; outline: as §2
# [6] = substrate: CCC(=O)C(=O)O; assay: as §1; format: functional, cell-based; conditions: Oocyte; outline: as §2
# [7] = substrate: O=C(O)CCCl; assay: as §1; format: functional, cell-based; conditions: Oocyte; outline: as §2
# [8] = substrate: CCC(O)C(=O)O; assay: as §1; format: functional, cell-based; conditions: Oocyte; outline: as §2
Molecule,IC50 [1] [µM],Activity [2],other results
N#C/C(=C\c1ccc(O)cc1)C(=O)O [alpha-CYANO-4-HYDROXYCINNAMIC ACID],991,,
O=C(O)O,,is not a substrate [-],
CC(C)Cn1c(=O)n(C)c(=O)c2[nH]cnc21 [ISOBUTYLMETHYLXANTHINE],970,,
p-Chloromercuribenzenesulfonate,,,IC50 ([1]; oocyte): 21 µM
O=C(CCc1ccc(O)cc1)c1c(O)cc(O)cc1O [PHLORETIN],41,,
O=C(O)c1cc([N+](=O)[O-])ccc1NCCCc1ccccc1 [5-NITRO-2-PHENYLPROPYLAMINOBENZOIC ACID [NPPB]],240,,
NC(=O)C(=O)O,,is not a substrate [-],
O=C(O)CCCO,,is not a substrate [-],
O=C(O)C(=O)Cc1ccccc1,,is not a substrate [-],
O=CC(=O)O,,is not a substrate [-],
O=C[O-].[Na+],,is not a substrate [-],
B1,,,Km [3]: 28 mM; Km [4]: 95 mM; Km [5]: 46 mM; Km [6]: 57 mM; Km [7]: 51 mM; Km [8]: 56 mM
